Test results as given in article PMC2741613 (Journal of the American Chemical Society, 2009).

Tests used:
Type in all cases: biochemical
[1] = biological target: T1, TC-PTP (Homo sapiens, UniProt P17706); assay: TC-PTP-catalyzed pNPP hydrolysis inhibition
T1 sequence (P17706 1-415): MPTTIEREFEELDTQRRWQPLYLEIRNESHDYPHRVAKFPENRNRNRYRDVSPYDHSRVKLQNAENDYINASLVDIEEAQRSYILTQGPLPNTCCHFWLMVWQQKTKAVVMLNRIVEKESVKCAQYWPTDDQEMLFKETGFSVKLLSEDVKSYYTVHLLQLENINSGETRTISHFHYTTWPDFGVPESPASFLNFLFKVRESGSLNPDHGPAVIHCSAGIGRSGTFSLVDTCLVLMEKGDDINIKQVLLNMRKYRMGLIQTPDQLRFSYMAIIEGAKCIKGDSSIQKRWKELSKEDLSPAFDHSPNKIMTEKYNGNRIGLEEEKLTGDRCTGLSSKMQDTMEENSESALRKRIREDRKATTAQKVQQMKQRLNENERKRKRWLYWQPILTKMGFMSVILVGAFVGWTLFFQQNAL
Outline: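 IC50: enzyme added last (10 nM or 0.4 nM final) to 2 mM pNPP (Km) plus varied test compound, 30 min at room temperature, NaOH quench, A405. Reversibility: enzyme preincubated with test compound 30 min before pNPP. Mode/Ki: 0.4 nM enzyme, varied pNPP and inhibitor, kinetic fit.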

[2] = biological target: T2, PTP1B (Homo sapiens, UniProt P18031); assay: PTP activity assay with pNPP, PTP1B
T2 sequence (P18031 1-435): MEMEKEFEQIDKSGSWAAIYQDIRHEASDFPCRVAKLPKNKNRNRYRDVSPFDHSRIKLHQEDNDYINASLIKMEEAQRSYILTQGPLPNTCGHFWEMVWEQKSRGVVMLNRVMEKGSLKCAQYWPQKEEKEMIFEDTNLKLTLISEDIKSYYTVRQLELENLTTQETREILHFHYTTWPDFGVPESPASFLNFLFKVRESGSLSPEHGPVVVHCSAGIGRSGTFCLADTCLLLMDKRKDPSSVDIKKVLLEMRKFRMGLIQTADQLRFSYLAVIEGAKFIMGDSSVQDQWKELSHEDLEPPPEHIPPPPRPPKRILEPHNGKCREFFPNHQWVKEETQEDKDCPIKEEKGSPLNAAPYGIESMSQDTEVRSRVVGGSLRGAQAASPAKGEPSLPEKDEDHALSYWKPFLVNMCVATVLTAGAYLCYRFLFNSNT
Outline: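 Reactions started by adding enzyme (2 nM final) to mixtures with varied pNPP and varied test compound. Rates fitted with an enzyme-kinetics model to give Ki and mode of inhibition.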

[3] = biological target: PTPα (Homo sapiens, UniProt P18433); assay: PTP activity assay with pNPP, PTPα
Outline: (§1)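 Reactions started by adding enzyme to mixtures with various pNPP and test-compound concentrations. Rates were fitted with an enzyme-kinetics model for Ki.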

[4] = biological target: T3, CD45 (Homo sapiens, UniProt P08575); assay: PTP activity assay with pNPP, CD45
T3 sequence (P08575 26-1306): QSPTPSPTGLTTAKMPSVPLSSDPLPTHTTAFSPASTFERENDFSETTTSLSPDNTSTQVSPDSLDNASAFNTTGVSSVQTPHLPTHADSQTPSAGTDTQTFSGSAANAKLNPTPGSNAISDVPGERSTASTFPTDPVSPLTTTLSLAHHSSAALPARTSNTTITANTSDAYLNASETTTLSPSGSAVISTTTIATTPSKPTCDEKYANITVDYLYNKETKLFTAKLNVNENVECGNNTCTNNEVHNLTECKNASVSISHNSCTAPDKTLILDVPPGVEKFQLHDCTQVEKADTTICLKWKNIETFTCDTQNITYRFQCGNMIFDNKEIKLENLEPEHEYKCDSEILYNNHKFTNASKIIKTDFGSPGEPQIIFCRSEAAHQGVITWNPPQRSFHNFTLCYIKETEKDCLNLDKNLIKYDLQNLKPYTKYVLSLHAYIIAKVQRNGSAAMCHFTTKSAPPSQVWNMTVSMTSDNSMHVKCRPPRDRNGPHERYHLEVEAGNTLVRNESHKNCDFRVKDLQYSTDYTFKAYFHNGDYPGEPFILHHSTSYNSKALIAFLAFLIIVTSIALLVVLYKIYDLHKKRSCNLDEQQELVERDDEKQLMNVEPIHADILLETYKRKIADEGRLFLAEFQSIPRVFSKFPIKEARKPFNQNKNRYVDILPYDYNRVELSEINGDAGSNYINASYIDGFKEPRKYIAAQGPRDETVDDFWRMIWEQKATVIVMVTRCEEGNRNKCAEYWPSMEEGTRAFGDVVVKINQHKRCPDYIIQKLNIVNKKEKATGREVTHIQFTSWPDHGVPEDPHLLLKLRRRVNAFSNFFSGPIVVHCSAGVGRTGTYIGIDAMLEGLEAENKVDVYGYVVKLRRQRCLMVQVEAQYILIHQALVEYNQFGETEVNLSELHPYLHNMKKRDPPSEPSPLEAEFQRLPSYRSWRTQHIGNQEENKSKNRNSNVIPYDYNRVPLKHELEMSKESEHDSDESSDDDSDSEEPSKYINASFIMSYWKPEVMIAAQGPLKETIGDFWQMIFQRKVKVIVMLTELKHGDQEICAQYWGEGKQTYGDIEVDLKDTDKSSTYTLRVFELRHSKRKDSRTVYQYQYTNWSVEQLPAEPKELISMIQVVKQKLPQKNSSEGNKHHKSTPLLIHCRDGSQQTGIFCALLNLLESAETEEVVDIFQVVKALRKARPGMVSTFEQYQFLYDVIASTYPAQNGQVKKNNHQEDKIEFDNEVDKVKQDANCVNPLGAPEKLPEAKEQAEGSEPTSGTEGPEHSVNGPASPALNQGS
Outline: as §1

PTPα, sequence (P18433 20-802): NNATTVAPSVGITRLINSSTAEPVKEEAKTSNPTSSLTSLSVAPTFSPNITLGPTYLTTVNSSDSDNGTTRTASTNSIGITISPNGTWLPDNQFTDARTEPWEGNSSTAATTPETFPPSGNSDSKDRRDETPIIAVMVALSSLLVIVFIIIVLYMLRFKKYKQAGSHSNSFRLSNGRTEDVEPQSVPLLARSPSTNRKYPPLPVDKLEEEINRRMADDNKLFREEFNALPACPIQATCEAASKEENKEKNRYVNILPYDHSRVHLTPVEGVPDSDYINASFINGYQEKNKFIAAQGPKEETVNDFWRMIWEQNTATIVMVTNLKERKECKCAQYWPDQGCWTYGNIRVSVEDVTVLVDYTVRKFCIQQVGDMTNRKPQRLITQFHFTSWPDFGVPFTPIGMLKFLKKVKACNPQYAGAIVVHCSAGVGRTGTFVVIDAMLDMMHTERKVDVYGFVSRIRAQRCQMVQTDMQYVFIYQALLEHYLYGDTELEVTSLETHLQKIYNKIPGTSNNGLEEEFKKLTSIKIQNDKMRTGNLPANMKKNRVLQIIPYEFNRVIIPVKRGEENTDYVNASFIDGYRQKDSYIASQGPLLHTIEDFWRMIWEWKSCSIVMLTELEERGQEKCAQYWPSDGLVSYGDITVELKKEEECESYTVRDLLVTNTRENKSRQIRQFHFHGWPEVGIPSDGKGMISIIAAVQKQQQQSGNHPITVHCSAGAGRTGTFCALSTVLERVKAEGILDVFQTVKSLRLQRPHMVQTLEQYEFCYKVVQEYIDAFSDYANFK

For CCc1ccc(C(=O)NCCCC[C@H](NC(=O)[C@H](Cc2ccc(C(F)(F)P(=O)(O)O)cc2)NC(=O)[C@H](Cc2ccccc2)NC(=O)CO[C@H]2C[C@@H](C)CC[C@@H]2C(C)C)C(N)=O)cc1 [Compound 8], the “reversibility of TC-PTP inhibition” value ([1]; IC50 without or with 30 min preincubation) was “reversible”, the “mode of TC-PTP inhibition” value ([1]; Lineweaver-Burk analysis, pNPP) was “competitive” and the Ki ([1]; TC-PTP, pNPP substrate) was 4.3 ± 0.2 nM. For the same compound, the Ki ([2]; PTP1B) was 34 ± 2.8 nM, the “selectivity for TC-PTP over PTP1B” value ([2]; TC-PTP versus PTP1B) was 8 fold and the Ki [3] was > 1000 nM. The Ki [4] was > 1000 nM.
